From paper PMC3038628 (Journal of molecular biology, 2010)
Numbering of substitutions follows the chain as printed. Numbers in names are those of the source.

B1: M264D: α-TTP mutant; surface methionine replaced with aspartate in a region predicted distant from the membrane plane (protein, UniProt P49638 1-278, looked up, variant M264D)
Alpha-tocopherol transfer …: MAEARSQPSAGPQLNALPDHSPLLQPGLAALRRRAREAGVPLAPLPLTDSFLLRFLRARDFDLDLAWRLLKNYYKWRAECPEISADLHPRSIIGLLKAGYHGVLRSRDPTGSKVLIYRIAHWDPKVFTAYDVFRVSLITSELIVQEVETQRNGIKAIFDLEGWQFSHAFQITPSVAKKIAAVLTDSFPLKVRGIHLINEPVIFHAVFSMIKPFLTEKIKERIHMHGNNYKQSLLQHFPDILPLEYGGEEFSMEDICQEWTNFIDKSEDYLSSISESIQ
B2: I202D: α-TTP mutant, Ile202 to Asp (helix A10) (protein, UniProt P49638 1-278, looked up, variant I202D)
Alpha-tocopherol transfer …: B1 Alpha-tocopherol transfer … with I202D, D264M
B3: M209A: α-TTP mutant, Met209 to Ala (protein, UniProt P49638 1-278, looked up, variant M209A)
Alpha-tocopherol transfer …: B1 Alpha-tocopherol transfer … with M209A, D264M
B4: R192H: naturally-occurring α-TTP mutant associated with heritable mild vitamin E deficiency in humans (protein, UniProt P49638 1-278, looked up, variant R192H)
Alpha-tocopherol transfer …: B1 Alpha-tocopherol transfer … with R192H, D264M
B5: K211A: α-TTP mutant, surface Lys211 (helix A10) to Ala (protein, UniProt P49638 1-278, looked up, variant K211A)
Alpha-tocopherol transfer …: B1 Alpha-tocopherol transfer … with K211A, D264M
B6: V206A: α-TTP mutant, Val206 to Ala (protein, UniProt P49638 1-278, looked up, variant V206A)
Alpha-tocopherol transfer …: B1 Alpha-tocopherol transfer … with V206A, D264M
B7: F165A: α-TTP mutant, Phe165 to Ala (protein, UniProt P49638 1-278, looked up, variant F165A)
Alpha-tocopherol transfer …: B1 Alpha-tocopherol transfer … with F165A, D264M
B8: K217A: α-TTP mutant, surface Lys217 (helix A11) to Ala (protein, UniProt P49638 1-278, looked up, variant K217A)
Alpha-tocopherol transfer …: B1 Alpha-tocopherol transfer … with K217A, D264M
B9: M209D: α-TTP mutant, Met209 to Asp (helix A10) (protein, UniProt P49638 1-278, looked up, variant M209D)
Alpha-tocopherol transfer …: B1 Alpha-tocopherol transfer … with M209D, D264M
B10: I202D/M209D: α-TTP double mutant (protein, UniProt P49638 1-278, looked up, variant I202D M209D)
Alpha-tocopherol transfer …: B1 Alpha-tocopherol transfer … with I202D, M209D, D264M
B11: F165D/M209D: α-TTP double mutant (protein, UniProt P49638 1-278, looked up, variant F165D M209D)
Alpha-tocopherol transfer …: B1 Alpha-tocopherol transfer … with F165D, M209D, D264M
B12: F165D: α-TTP mutant, Phe165 to Asp (helix A8) (protein, UniProt P49638 1-278, looked up, variant F165D)
Alpha-tocopherol transfer …: B1 Alpha-tocopherol transfer … with F165D, D264M

Experiments:
[1] = Dual polarization interferometry of protein adsorption to immobilized bilayer; format: binding; settings: for Ads^mut/Ads^wt (0.50 μM injection): 0.50 μM protein injection; for Ads^mut/Ads^wt (1.0 μM injection): 1.0 μM protein injection; for Fold change in affinity: relative to wild type; for Adsorption/binding to immobilized bilayers by DPI, % of wild type: injection concentration not stated
Outline: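 Recombinant α-TTP (E. coli BL21(DE3), glutathione affinity, thrombin-cleaved) was dialysed 1 h at 4 °C into pH 7.4 phosphate/137 mM NaCl buffer. It was injected at 25 μl/min for 8 min over a 90:10 DOPC:DOPS bilayer on a silicon oxynitride chip at 20 °C. Adsorbed mass was measured at 0.5 and 1.0 μM in quadruplicate, two channels each. Kd came from fitting Bmax against concentration.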

[2] = FRET assay of NBD-Toc transfer from α-TTP variants to SUVs; format: biochemical; settings: for Rate of NBD-Toc transfer to SUV, Rate: PC vesicles, 0.225 μM NBD-Toc, 2 μM α-TTP, 100 μM vesicles, room temperature; for Rate of NBD-Toc transfer to SUV, Rate^mut/Rate^wt: relative to wild type; for Reduction of rate of transfer to SUVs: reduction relative to wild type
Outline: (§1)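 Each protein (4 μM) was preloaded with 0.45 μM NBD-Toc for 15 min in SET buffer (pH 7.4). It was then stopped-flow mixed at room temperature with 200 μM acceptor vesicles of 97% liver PC and 3% TRITC-PE (finals 0.225 μM, 2 μM, 100 μM). Vesicles were sonicated SUVs (~60 nm) or extruded LUVs (150 nm). NBD quench was normalised to initial fluorescence and fitted single-exponentially.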

[3] = FRET assay of NBD-Toc transfer from α-TTP variants to LUVs; format: biochemical; settings: for Rate of NBD-Toc transfer to LUV, Rate: PC vesicles, 0.225 μM NBD-Toc, 2 μM α-TTP, 100 μM vesicles, room temperature; for Rate of NBD-Toc transfer to LUV, Rate^mut/Rate^wt: relative to wild type
Outline: as §1

[4] = Filtration; format: binding; settings: compared with wild type
Outline: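 Recombinant α-TTP (31.5 μg) was incubated with increasing concentrations of sonicated SUVs or extruded 150 nm LUVs in SET buffer for 30 min at room temperature. Mixtures were spun through 100 kDa-cutoff filters at 10,000g for 20 min to separate vesicle-bound from free protein. Protein was resolved on gels, stained with colloidal Coomassie and quantified by band densitometry.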

Molecule	Ads^mut/Ads^wt (0.50 μM injection) [1]	Ads^mut/Ads^wt (1.0 μM injection) [1]	Fold change in affinity [1]	Rate of NBD-Toc transfer to SUV, Rate [2] [s⁻¹]	Rate of NBD-Toc transfer to SUV, Rate^mut/Rate^wt [2] [%]	Reduction of transfer rate with LUVs versus SUVs ([3]; LUVs compared with SUVs) [fold]	Rate of NBD-Toc transfer to LUV, Rate [3] [s⁻¹]	Rate of NBD-Toc transfer to LUV, Rate^mut/Rate^wt [3] [%]	Reduction of rate of transfer to SUVs [2] [%]	Reduction of rate of ligand deposition in LUVs ([3]; reduction relative to wild type) [%]	Effect on rate of NBD-Toc transfer to SUVs (in words) ([2]; compared with wild type or single mutants)	Adsorption/binding to immobilized bilayers by DPI, % of wild type [1]	Binding to immobilized bilayers, % of WT ([1]; printed "for LUVs") [%]	Binding to immobilized bilayers, % of WT ([1]; printed "for SUVs") [%]	Vesicle binding to SUVs (in words) [4]
WT: human α-tocopherol transfer protein, wild type, expressed in E. coli as GST fusion and cleaved	1	1	0	0.127 ± 0.012	100	8	0.016 ± 0.002	100	–	–	–	–	–	–	–
B1	0.66	0.81	–	0.116 ± 0.013	91	–	0.008 ± 0.001	50	9	50	–	–	–	–	–
B2	0.29	0.27	5	0.028 ± 0.002	22	–	0.005 ± 0.002	31	78	–	–	–	–	–	–
B3	1.01	1.12	–	0.140 ± 0.012	110	–	0.025 ± 0.005	156	–	–	essentially no effect	–	–	–	–
B4	1.58	1.50	–	0.106 ± 0.008	83	–	0.012 ± 0.003	75	–	–	–	~ 150%	150	158	–
B5	1.23	0.95	–	0.105 ± 0.008	83	–	0.011 ± 0.001	69	–	–	–	123%	–	–	–
B6	0.93	1.14	–	0.154 ± 0.012	121	–	0.016 ± 0.002	100	–	–	–	–	–	–	–
B7	0.37	0.45	5.1	0.037 ± 0.002	29	–	0.005 ± 0.002	34	71	–	–	–	–	–	diminished vesicle binding
B8	1.71	1.80	–	0.130 ± 0.011	102	–	0.010 ± 0.004	62	–	–	–	171%	180	171	essentially indistinguishable
B9	0.39	0.42	1.2	0.047 ± 0.004	37	–	0.013 ± 0.001	81	63	–	–	–	–	–	–
B10	0.13	0.07	10.9	–	11	–	0.008 ± 0.003	50	–	–	–	–	–	–	–
B11	0.01	0.18	–	0.034 ± 0.003	27	–	0.010 ± 0.001	62	–	–	–	–	–	–	–
B12	0.11	0.19	12.2	0.013 ± 0.001	10	–	0.009 ± 0.005	56	90	–	–	11%	–	–	diminished vesicle binding
